Data set [1] in a line: Antiproliferative activity against human DLD1 cells after 24 hrs by MTT assay. The data set is classed as functional, cell-based. As to conditions: DLD-1, 24 h. The procedure, abridged:
(§1)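 MTT viability: cells seeded at 1×10^4 per well in DMEM with 10% FBS, left to adhere overnight, then serum-starved 4 h. Compounds were given at a range of doses, with 0.1% DMSO vehicle as control. EC50 was taken from dose-response curves spanning 100nM-50µM. Data are mean ± SEM from at least three independent experiments.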
For orientation: Tetrazolium assays rely on reduction of a dye to a coloured formazan, in cell work by metabolically active cells.

The next data set has as its system SW-620. Description: Antiproliferative activity against human SW620 cells after 24 hrs by MTT assay. It is filed as functional, cell-based. Particulars: SW-620, 24 h. The procedure, abridged:
as §1

The nature of data set [2]: Safety index, ratio of IC50 for human MCF10A cells to EC50 for human DLD1 cells. It is filed as toxicity, cell-based, MCF-10A. As to conditions: MCF10A cells versus DLD1 cells, read-out: Ratio IC50/EC50. In short, it runs like this: (§2)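 Safety index is the IC50 in the normal cells divided by the EC50 in the cancer cells. Both values come from MTT assays: cells in DMEM with 10% FBS, serum-starved 4 h, then exposed to compound across a 100nM-50µM dose range with 0.1% DMSO as vehicle control.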

Data set [3] can be described thus: Safety index, ratio of IC50 for human MCF10A cells to EC50 for human HCT116 cells. It is filed as toxicity, cell-based, MCF-10A. Particulars: MCF10A cells versus HCT116 cells, read-out: Ratio IC50/EC50. In short, it runs like this: as §2
For the next data set, the system named is HEK293. Description: Antiproliferative activity against HEK293 cells after 24 hrs by MTT assay. The data set is classed as functional, cell-based. As to conditions: Homo sapiens, HEK293, 24 h. The procedure, abridged:
as §1

The nature of data set [4]: Safety index, ratio of IC50 for human MCF10A cells to EC50 for human SW620 cells. It is filed as toxicity, cell-based, SW-620. Particulars: MCF10A cells versus SW620 cells, read-out: Ratio IC50/EC50. In short, it runs like this: as §2
A short description of data set [5]: Safety index, ratio of IC50 for human MCF10A cells to EC50 for human COLO205 cells. Particulars: MCF10A cells versus COLO205 cells, read-out: Ratio IC50/EC50. The data set is classed as toxicity, cell-based, COLO 205. The procedure, abridged:
as §2

Data set [6] is described as follows: Antiproliferative activity against human HCT116 cells after 24 hrs by MTT assay. As to conditions: HCT-116, 24 h. The data set is classed as functional, cell-based. In short, it runs like this:
as §1

Data set [7] is described as follows: Antiproliferative activity against human COLO205 cells after 24 hrs by MTT assay. As to conditions: COLO 205, 24 h. The data set is classed as functional, cell-based. In short, it runs like this: as §1
The test system of data set [8] is MCF7. Nature of the data set: Antiproliferative activity against human ER-negative MCF7 cells after 72 hrs by MTT assay. As to conditions: MCF7, 72 h. The data set is classed as functional, cell-based.
Data set [9] deals with MDA-MB-231. Nature of the data set: Antiproliferative activity against human ER-positive MDA-MB-231 cells after 24 hrs by MTT assay. The data set is classed as functional, cell-based. Particulars: Homo sapiens, MDA-MB-231, 24 h.
The test system of data set [10] is MDA-MB-231. Description: Antiproliferative activity against human ER-positive MDA-MB-231 cells after 72 hrs by MTT assay. It is filed as functional, cell-based. Particulars: MDA-MB-231, 72 h.
In a further data set the test system is HeLa. Nature of the data set: Antiproliferative activity against human HeLa cells after 24 hrs by MTT assay. The data set is classed as functional, cell-based. Particulars: Homo sapiens, HeLa, 24 h.
The subject of a further data set is Ishikawa. Description: Antiproliferative activity against human ER-positive Ishikawa cells after 24 hrs by MTT assay. The data set is classed as functional, cell-based. As to conditions: Homo sapiens, Ishikawa, 24 h.
The subject of data set [11] is MCF7. Description: Antiproliferative activity against human ER-negative MCF7 cells after 24 hrs by MTT assay. It is filed as functional, cell-based. Particulars: Homo sapiens, MCF7, 24 h.
The next data set is described as follows: in vitro. Particulars: human, MCF10A cells versus.
Data set [12] is described as follows: Cytotoxicity against human MCF10A cells after 72 hrs by MTT assay. It is filed as ADME, cell-based. As to conditions: MCF-10A.
The nature of data set [13]: Antiproliferative activity against human prostate, androgen receptor positive DU145 cells after 24 hrs by MTT assay. Particulars: Homo sapiens, DU-145, 24 h. It is filed as functional, cell-based, DU-145.
Data set [14] in a line: Safety index, ratio of IC50 for human MCF10A cells to EC50 for human ER-positive MDA-MB-231 cells. As to conditions: MCF10A cells versus.

pEC50, pIC50: −log10 of the molar value.

As a reminder, the pEC50 is the EC50 on a negative log10 scale, so that one unit is a factor of ten. Read a high pEC50 as a small EC50. For orientation: pIC50 means the negative decadic logarithm of the IC50, by convention in mol/L. For the molecule `O=c1[nH]cc(F)c(=O)[nH]1` [FLUOROURACIL], the negative logarithm of the EC50 (pEC50) in data set [1] is 4.79; with SW-620, under 4.30; in data set [6], under 4.30; in data set [7] it was 4.42. The selectivity ratio in data set [2] amounted to 2.98; in [3], 0.97; in [4], 0.97; in [5], 1.2. Further, the pIC50 with HEK293 was 4.31.
`CSc1ccc(/C(=N\OCCN2CCCC2)c2cccc3ccccc23)cc1`: the negative-log EC50 (pEC50) in the data set on MCF7 [8] was 5.30; with MDA-MB-231 [9] it was 5.30; in the data set on MDA-MB-231 [10], 5.42; with HeLa, 5.18; in the data set with Ishikawa it was 5.22; in the data set with MCF7 [11], 5.18. The molecule also had a pEC50 in data set [13] of 5.02. Besides, the selectivity ratio in “in vitro” was determined as 1.1; in [14], 1.4. Moreover, in [12], the negative-log IC50 (pIC50) was 5.26.

These data come from ChEMBL document CHEMBL3352791, “Thioaryl naphthylmethanone oxime ether analogs as novel anticancer agents” (J Med Chem, 2014).
